# Experimental data from different studies.
# Lines come from different studies, so protocols differ.
SMILES,target or system,test,system,setting,endpoint,value
Nc1cc(Br)c(Br)cc1N,ME-180,cell growth or viability,,72 h,IC50,75 µM
COc1cccc(Oc2ccccc2NC(=O)CNC(=O)c2cccc3ccccc23)c1,HL-60,cell growth or viability,,48 h,GI50,0.0813 µM
Nc1cc(Cl)c(Cl)cc1N,ME-180,cell growth or viability,,72 h,IC50,100 µM
CO[C@H]1/C=C/O[C@@]2(C)Oc3c(C)c(O)c4c(O)c(c(/C=N/N5CCN(C)CC5)c(O)c4c3C2=O)NC(=O)/C(C)=C\C=C\[C@H](C)[C@H](O)[C@@H](C)[C@@H](O)[C@@H](C)[C@H](OC(C)=O)[C@@H]1C,Vero,cell growth or viability,,18 h,IC50,120 µg/mL
CC1CCN(CCCN2/C(=C/c3cc[n+](C)c4ccccc34)Sc3ccccc32)CC1.[I-],Enterobacter cloacae,"microbial growth, broth dilution",ATCCBAA1143,,MIC,> 64 µg/mL
CCCCCOc1ccc(-c2cc(-c3ccc(C(=O)N[C@H]4C[C@@H](O)[C@@H](O)NC(=O)[C@@H]5[C@@H](O)[C@@H](C)CN5C(=O)[C@H]([C@H](O)CC(N)=O)NC(=O)[C@H]([C@H](O)[C@@H](O)c5ccc(O)c(OS(=O)(=O)O)c5)NC(=O)[C@@H]5C[C@@H](O)CN5C(=O)[C@H]([C@@H](C)O)NC4=O)cc3)no2)cc1,Candida dubliniensis,biofilm formation,,16 µg/mL,inhibition,42%
CN1C[C@H](C(=O)N[C@]2(C)O[C@@]3(O)[C@@H]4CCCN4C(=O)[C@H](Cc4ccccc4)N3C2=O)C=C2c3cccc4[nH]cc(c34)C[C@H]21,NCI-H1299,"cell growth or viability, MTT",,72 h,EC50,~25 µM
CN[C@H](CC(C)C)C(=O)N[C@H]1C(=O)N[C@@H](CC(N)=O)C(=O)N[C@H]2C(=O)N[C@H]3C(=O)N[C@H](C(=O)N[C@H](C(=O)O)c4cc(O)cc(O)c4-c4cc3ccc4O)[C@H](O)c3ccc(c(Cl)c3)Oc3cc2cc(c3O[C@@H]2O[C@H](CO)[C@@H](O)[C@H](O)[C@H]2O[C@H]2C[C@](C)(N)[C@H](O)[C@H](C)O2)Oc2ccc(cc2Cl)[C@H]1O,Enterobacter cloacae,"microbial growth, broth dilution",ATCCBAA1143,,MIC,> 64 µg/mL
